Data published in PubChem BioAssay AID561 (The Scripps Research Institute Molecular Screening Center, 2006).
In all, about 65,000 compounds went through this assay and about 280 (0.43%) were called active. Only a selection was taken, and actives are over-represented in it overall. A number with no mark means an inactive call.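 How the source made its calls: active means inhibition above the mean of all tested compounds plus 3 SD (cut at about 52% in these data); inactive means the rest.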

Each compound was assayed against Nuclear receptor ROR-alpha (Homo sapiens) (UniProt P35398) (assay: inhibitors of orphan receptor RORA, primary screen, cell-based, luminescence (AID 561;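 further: 0% = RORA-transfected cells with DMSO and 100% = mock-transfected cells lacking RORA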)). Settings: CHO-K1 Gal4-RORA LBD luciferase reporter, at 10 µM, hits give high values.
Outline: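 Test system: CHO-K1 cells with Gal4-hRORA LBD fusion and pG5-luc reporter | Timing: 20 h compound treatment, 37 °C | Detection: Luminescence from basal luciferase reporter expression | Read-out basis: % inhibition of basal luciferase versus +RORA/-RORA DMSO controls | Repeats: One measurement per compound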

Nuclear receptor ROR-alpha (Homo sapiens), sequence (P35398 whole entry, looked up, the tested form may be a part): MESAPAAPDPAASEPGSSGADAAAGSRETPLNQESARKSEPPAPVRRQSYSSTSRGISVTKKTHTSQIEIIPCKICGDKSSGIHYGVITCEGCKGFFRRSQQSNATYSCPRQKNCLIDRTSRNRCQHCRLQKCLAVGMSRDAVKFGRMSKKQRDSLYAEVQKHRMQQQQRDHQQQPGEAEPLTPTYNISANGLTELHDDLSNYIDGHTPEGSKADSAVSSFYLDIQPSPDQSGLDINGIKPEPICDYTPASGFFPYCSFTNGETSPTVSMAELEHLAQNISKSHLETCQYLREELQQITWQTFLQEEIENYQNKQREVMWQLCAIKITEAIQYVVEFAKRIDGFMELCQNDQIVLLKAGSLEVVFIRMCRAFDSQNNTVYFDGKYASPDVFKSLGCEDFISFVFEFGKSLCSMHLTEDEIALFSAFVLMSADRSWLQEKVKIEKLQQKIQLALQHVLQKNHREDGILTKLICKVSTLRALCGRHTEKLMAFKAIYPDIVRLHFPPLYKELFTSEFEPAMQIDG

SMILES | inhibition
O=C(O)C1OC(C(=O)O)C2C1C(F)(F)C2(F)F (stereo not given) | 1.7%
CN(C)/C=C/c1c(C#N)c(=O)ncn1Cc1ccccc1 | 15.5%
c1ccc(-n2ncc3c2ncn2c(CSc4nc5ccccc5s4)nnc32)cc1 | 25%
C#CCNc1nc(C(C)C)nc2c1nnn2Cc1ccccc1F | -1.9%
Cn1c(SCC(=O)Nc2cccc(O)c2)nnc1-c1ccc(S(=O)(=O)N2CCOCC2)cc1 | -31.5%
COc1cccc(C2/C(=C(/O)c3ccncc3)C(=O)C(=O)N2CCCN(C)C)c1 (stereo not given) | 17%
CN(C)c1nc(N)nc(CSc2nnnn2-c2cccc3ccccc23)n1 | 53.2% (active)
O=C(NCc1ccc2c(c1)OCO2)c1ccc2c(c1)C(=O)N(CC1CCCO1)C2=O (stereo not given) | 4.9%
Cc1ccsc1C(=O)OCC(=O)c1cc(C)n(CC2CCCO2)c1C (stereo not given) | 85.1% (active)
COc1cccc(N2CCN(C(=O)C3CCCN(S(=O)(=O)c4cnc[nH]4)C3)CC2)c1 (stereo not given) | 4.9%
CC1(C)CC(CCC(=O)Nc2ccccc2Cl)C(=O)O1 (stereo not given) | 6.6%
COc1ccc(-c2noc(-c3cccc(OC)c3OC)n2)cc1OC | -89.8%
COc1ccccc1-c1cc(C(=O)N2CCCCC2)no1 | -56.5%
CC(=O)Nc1ccn(Cc2c(F)cccc2Cl)n1 | -27.2%
Cc1ccnc(N2CCCC(C(=O)Nc3cc(F)ccc3C)C2)n1 (stereo not given) | 5.7%
CCOC(=O)Nc1ccccc1N1C(=O)c2ccccc2C1=O | -13%
O=c1[nH]c(-c2ccccc2)c(-c2ccccc2)[nH]1 | 23.5%
Cc1ccc(CCNC(=O)C2CCN(S(=O)(=O)N3CCCC3)CC2)cc1 | 2.2%
O=C(O)CCC(=O)NCc1ccc2[nH]c3c(c2c1)CCCC3 | 11.8%
OC(COc1ccc2ccccc2c1)CN1CCOCC1 (stereo not given) | -16.8%
COC(=O)CCSc1nccn1Cc1ccccc1 | 7.6%
COc1ccc(NC(=O)c2cccc(NC(=O)c3ccco3)c2)c(OC)c1 | -19%

SMILES | inhibition
COc1ccc(-n2ncc3c(N4CCCc5ccccc54)ncnc32)cc1 | -50.2%
COc1ccc(-c2cc(C(F)(F)F)nc(S(C)(=O)=O)n2)cc1OC | 60.9% (active)
OCCCN1c2ccccc2Nc2nnc(-c3ccccc3)cc21 | -56.8%
O=C(CCSc1ccccc1)NCCSc1ccccn1 | -13.3%
CC(=O)Nc1ccc(-c2nn3c(C)nnc3s2)cc1C | 10.7%
CN(Cc1ccccc1)c1nc2c(c(=O)[nH]c(=O)n2C)n1CCSc1nc2ccccc2[nH]1 | -1.9%
CCCCOc1ccc(-c2ncc(C(=O)OCC)c(N)n2)cc1 | -59.3%
Cn1c(=NC(=O)c2ccco2)sc2cccc(F)c21 | -61.5%
CC[C@]1(O)CC2CN(CCc3c([nH]c4ccccc34)[C@@](C(=O)OC)(c3cc4c(cc3OC)N(C=O)[C@H]3[C@@](O)(C(=O)OC)[C@H](OC(C)=O)[C@]5(CC)C=CCN6CC[C@]43[C@@H]65)C2)C1 (stereo not given in full) | 54% (active)
CC1CN(C(=O)CN2C(=O)NC(C)(c3ccccc3)C2=O)CC(C)O1 (stereo not given) | 11.6%
C=C(C)CSc1nc(N)c2c3c(sc2n1)CCC3 | -56.2%
COCn1c(COc2ccccc2)nc2ccccc21 | -53.4%
CC1CCC(NC(=O)c2ccc(N3CCCC3=O)cc2)CC1 (stereo not given) | -61.7%
CCOC(=O)C1=C(CC)Nc2ccccc2N=C1NC(=O)c1cccc(S(=O)(=O)N2CCCC2)c1 | -0.9%
COc1ccc(C(=O)CSc2nnc(COc3ccccc3)n2Cc2ccco2)cc1 | -7.7%
C=CCOc1nc2c(c(=O)n(C)c(=O)n2C)n1Cc1ccc(Cl)cc1Cl | 63.5% (active)
C=CCn1c(C(C)NC(=O)CC)nc2ccccc21 (stereo not given) | -12.3%
CCCOC(=O)c1[nH]c2c(c1C)C(=O)CC(c1cc(OC)c(OC)c(OC)c1)C2 (stereo not given) | 61.1% (active)
COc1ccccc1CNC(=O)C1CCCN(S(=O)(=O)c2cccc3cccnc23)C1 (stereo not given) | 5.2%
COc1ccccc1CNC(=O)CCCNS(=O)(=O)c1cccc2nsnc12 | 12.8%
Fc1c(F)c(C(F)(F)F)c(F)c(F)c1N1CCN(c2ccc3nnc(C(F)(F)F)n3n2)CC1 | 6.9%
Cc1oc2nc(SCC(=O)NCc3cccnc3)nc(N)c2c1C | 72.8% (active)

SMILES | inhibition
Cc1noc(C)c1S(=O)(=O)Nc1ccc(C(=O)O)cc1 | -7.4%
Cc1ccc2nc(NC(=O)C3CCN(S(=O)(=O)c4ccc5c(c4)oc(=O)n5C)CC3)sc2c1 | -2.8%
Cn1nnc2cc(C(=O)NCCC3=CCCCC3)ccc21 | -18%
CC1CN(c2cc(=O)n(-c3cccc(Br)c3)c(=O)[nH]2)CC(C)O1 (stereo not given) | 29.5%
O=C(CN1C(=O)c2ccccc2S1(=O)=O)N1CCc2ccccc21 | 37.4%
COc1cc(C2C(C(=O)Nc3ccccc3OC)=C(C)Nc3ncnn32)ccc1O (stereo not given) | -9.5%
COc1ccc(C(=O)Nc2nncs2)c(OC)c1 | -62.9%
CC(C)c1ccc(NC(=O)NC2CCCCC2)cc1 | -85.1%
O=C(Nc1cccc(-c2nnc(-c3ccccc3)o2)c1)C1CCCO1 (stereo not given) | -61.1%
N#CC(=C1SC=CS1)c1nc(-c2ccccc2)cs1 | -59.7%
COc1ccc(-n2ncc3c(N4CCc5ccccc54)ncnc32)cc1 | -50.3%
COc1ccc(OC)c(NC(=O)Cn2c(=O)oc3ccccc32)c1 | -7.4%
O=C(CNC(=O)c1ccco1)OCC(=O)c1ccccc1 | 10.7%
CCOC(=O)N1CCN(C(=O)C2CCN(c3ncnc4c3sc3cccc(F)c34)CC2)CC1 | 75.2% (active)
Cc1cccc2nc(CNc3ccc(F)cc3)cn12 | -1%
COc1ccc(-n2c(SC)nc(O)cc2=O)cc1 | 8.5%
OCCCNC(c1ccccc1)c1ccc(O)cc1 (stereo not given) | 24.8%
Cn1c(=O)c2c(nc(N3CCCCCC3)n2CC(O)COc2ccc(Cl)cc2)n(C)c1=O (stereo not given) | -1%
CNC(=O)CSc1nnnn1-c1ccc(C)cc1C | 14%
CCCN(CCC)CCNC(=O)c1cc2c(C)nc3ccccc3c2o1 | -1.5%
c1ccc2c(c1)OCC(CNc1ncnc3nc[nH]c13)O2 (stereo not given) | -20.2%
